According to ChEMBL document CHEMBL1799999, “N-benzoylated phenoxazines and phenothiazines: synthesis, antiproliferative activity, and inhibition of tubulin polymerization” (J Med Chem, 2011):
Activity calls are given as the source filed them. The rule behind the calls is not given here.

Assays:
[1] = system: COLO 205; experiment: Antiproliferative activity against human COLO205 cells after 72 hrs by sulforhodamine staining method; assay type: functional; conditions: COLO 205, 72 h
Procedure, shortened: (§1)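 Panel of 83 solid-tumour lines plus resting PBMC, run by the DTP NCI sulforhodamine B staining protocol. Compound exposure 72 h, concentrations from 0.0001 to 10 μM. GI50 taken per line; z-scores computed relative to the panel mean GI50.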

[2] = system: HT-29; experiment: Antiproliferative activity against human HT-29 cells after 72 hrs by sulforhodamine staining method; assay type: functional; conditions: HT-29, 72 h; procedure, shortened: as §1
[3] = cells; conditions: Homo sapiens, 451Lu, 48 h
[4] = system: COLO-678; experiment: Antiproliferative activity against human COLO-678 cells after 72 hrs by sulforhodamine staining method; assay type: functional; conditions: COLO-678, 72 h; procedure, shortened: as §1
[5] = system: SK-OV-3; experiment: Antiproliferative activity against human SKOV3 cells after 48 hrs by alamar blue assay; assay type: functional, cell-based; conditions: SK-OV-3, 48 h
Procedure, shortened: (§2)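 Cells seeded in growth medium and grown 24 h at 37 °C/5% CO2. 10 mM DMSO stocks diluted in half-log steps into medium, final DMSO 0.316%. After 45 h of compound exposure, AlamarBlue (resazurin) added for a further 3 h, giving 48 h total. Fluorescence read at 590 nm against untreated and cell-free blanks. At least two replicates; IC50 by nonlinear regression.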

[6] = system: SK-MEL-28; experiment: Antiproliferative activity against human SK-MEL-28 cells after 72 hrs by sulforhodamine staining method; assay type: functional; conditions: SK-MEL-28, 72 h; procedure, shortened: as §1
[7] = system: ASPC1; experiment: Antiproliferative activity against human AsPC1 cells after 72 hrs by sulforhodamine staining method; assay type: functional; conditions: ASPC1, 72 h; procedure, shortened: as §1
[8] = system: NCI-H460; experiment: Antiproliferative activity against human NCI-H460 cells after 48 hrs by alamar blue assay; assay type: functional, cell-based; conditions: NCI-H460, 48 h; procedure, shortened: as §2
[9] = system: BT-549; experiment: Antiproliferative activity against human BT549 cells after 48 hrs by alamar blue assay; assay type: functional, cell-based; conditions: BT-549, 48 h; procedure, shortened: as §2
[10] = Antiproliferative activity against human MDA-MB-436 cells after 72 hrs by sulforhodamine staining method; assay type: functional; conditions: MDA-MB-436, 72 h; procedure, shortened: as §1
[11] = Antiproliferative activity against human MT3 cells after 72 hrs by sulforhodamine staining method; assay type: functional; conditions: MT-3, 72 h; procedure, shortened: as §1
[12] = system: A-375; experiment: Antiproliferative activity against human A375 cells after 72 hrs by sulforhodamine staining method; assay type: functional; conditions: A-375, 72 h; procedure, shortened: as §1
[13] = Antiproliferative activity against human resting PBMC after 72 hrs by sulforhodamine staining method; assay type: cell-based; procedure, shortened: as §1
[14] = system: SW480; experiment: Antiproliferative activity against human SW480 cells after 48 hrs by alamar blue assay; assay type: functional, cell-based; conditions: SW480, 48 h; procedure, shortened: as §2
[15] = system: IGROV-1; experiment: Antiproliferative activity against human IGROV1 cells after 72 hrs by sulforhodamine staining method; assay type: functional; conditions: IGROV-1, 72 h; procedure, shortened: as §1
[16] = system: K562; experiment: Cell cycle arrest in human K562 cells assessed as accumulation at G2/M phase at 0.003 to. 1 ug/ml after 24 hrs by flow cytometric analysis; assay type: functional, cell-based
Procedure, shortened: (§3)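 K562 cells (2 × 10^5/mL) exposed to graded concentrations for 24 h at 37 °C; vehicle DMSO/MeOH 1:1. Washed in PBS, fixed in ice-cold 70% ethanol, stained 30 min with propidium iodide 0.02 mg/mL plus RNase 0.2 mg/mL. DNA content read by flow cytometry with 488 nm excitation; G2/M fraction scored.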

[17] = system: MIA PaCa-2; experiment: Antiproliferative activity against human MIAPaCa2 cells after 72 hrs by sulforhodamine staining method; assay type: functional; conditions: MIA PaCa-2, 72 h; procedure, shortened: as §1
[18] = system: RD; experiment: Antiproliferative activity against human RD cells after 72 hrs by sulforhodamine staining method; assay type: functional; procedure, shortened: as §1
[19] = system: MG-63; experiment: Antiproliferative activity against human MG63 cells after 72 hrs by sulforhodamine staining method; assay type: functional; conditions: MG-63, 72 h; procedure, shortened: as §1
[20] = target: Tubulin (Sus scrofa, UniProt P02554+P02550); experiment: Inhibition of pig tubulin polymerization determined after 45 mins at 37 degC by turbidimetric analysis; assay type: protein assay
Procedure, shortened: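 Microtubule protein (80–90% tubulin with MAPs) from porcine brain, isolated by two cold/warm cycles. Buffer: 20 mM PIPES pH 6.8, 80 mM NaCl, 0.5 mM MgCl2, 1 mM EGTA, 1 mM DTT. Protein at 1.2 mg/mL (about 10 μM tubulin) with 0.6 mM GTP, 1% DMSO, 37 °C.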

[21] = system: HT-1080; experiment: Antiproliferative activity against human HT1080 cells after 72 hrs by sulforhodamine staining method; assay type: functional; conditions: HT-1080, 72 h; procedure, shortened: as §1
[22] = system: DLD-1; experiment: Antiproliferative activity against human DLD1 cells after 48 hrs by alamar blue assay; assay type: functional, cell-based; conditions: DLD-1, 48 h; procedure, shortened: as §2
[23] = system: 5637; experiment: Antiproliferative activity against human 5637 cells after 72 hrs by sulforhodamine staining method; assay type: functional; conditions: Homo sapiens, 5637, 72 h; procedure, shortened: as §1
[24] = system: K562; experiment: Cell cycle arrest in human K562 cells assessed as accumulation at G2/M phase at 30 nM after 24 hrs by flow cytometric analysis; assay type: functional, cell-based; procedure, shortened: as §3
[25] = system: SK-N-AS; experiment: Antiproliferative activity against human SK-N-AS cells after 72 hrs by sulforhodamine staining method; assay type: functional; procedure, shortened: as §1
[26] = system: BXPC-3; experiment: Antiproliferative activity against human BxPC3 cells after 72 hrs by sulforhodamine staining method; assay type: functional; conditions: BXPC-3, 72 h; procedure, shortened: as §1
[27] = system: K562; experiment: Antiproliferative activity against human K562 cells after 48 hrs by hemocytometric analysis; assay type: functional, cell-based; conditions: K562, 48 h
Procedure, shortened: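 K562 cells in RPMI 1640 with 10% FBS at 37 °C/5% CO2, plated at 2 × 10^5 cells/mL. Compounds in DMSO/methanol 1:1, final vehicle 0.5%. Cells counted in a Neubauer hemocytometer after 48 h and expressed as % of untreated control. Triplicate wells, three experiments; IC50 by nonlinear regression.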

[28] = system: SK-N-SH; experiment: Antiproliferative activity against human SK-N-SH cells after 72 hrs by sulforhodamine staining method; assay type: functional; procedure, shortened: as §1

`COc1ccc(C(=O)N2c3ccccc3Oc3cc(C#N)ccc32)cc1O` gave a GI50 [1] of 4260 nM, a GI50 [2] of 5600 nM and an IC50 [3] of 6 nM. It also gave a GI50 [4] of 62.3 nM, an IC50 [5] of 24 nM and a GI50 [6] of 2 nM. The GI50 [7] was over 10000 nM, the IC50 [8] was 40 nM and the IC50 [9] was 16 nM. The GI50 [10] was 1130 nM, the GI50 [11] was 95.1 nM and the GI50 [12] was 2.7 nM. For the same molecule, the GI50 at 72 h [13] was over 10000 nM, the IC50 [14] was 29 nM and the GI50 [15] was 63.3 nM. For the same molecule, the Activity [16] was “Active”, the GI50 [17] was 8410 nM and the GI50 [18] was 2 nM. For the same molecule, the GI50 [19] was 1.8 nM, the IC50 [20] was 520 nM and the GI50 [21] was 2.6 nM. For the same molecule, the IC50 [22] was 16 nM, the GI50 [23] was 1.9 nM and the Activity [24] was “Active”. It also gave a GI50 [25] of 1.8 nM, a GI50 [26] of 2250 nM and an IC50 [27] of 11 nM. For the same molecule, the GI50 [28] was 1.8 nM.
